# Compounds with a hit are over-represented: about 2.9% of the library has one in this group of screens.
# SIAE inh = inhibitors of human sialic acid acetylesterase SIAE. SIAE FP-Rh probe binding, fluorescence polarization. Q9HAT2. inhibition, % at 9.66 µM. 0.69% of 370,000 active;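 active = inhibition above a cutoff: mean of compounds within the control limits plus 3 SD of those, cut at about 17% in these data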;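 note: 0% = plate median of compound wells and 100% = probe without SIAE protein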
# PRMT1 inh = inhibitors of human PRMT1; Q99873; recombinant PRMT1, activity-based probe fluorescence polarization; inhibition, % at 2.79 µM; 1.3% of 370,000 active; AID 652257;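 active = inhibition above about 21% made by adding two undisclosed values, limit read from the data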
# Target sequence (Q99873 whole entry, looked up): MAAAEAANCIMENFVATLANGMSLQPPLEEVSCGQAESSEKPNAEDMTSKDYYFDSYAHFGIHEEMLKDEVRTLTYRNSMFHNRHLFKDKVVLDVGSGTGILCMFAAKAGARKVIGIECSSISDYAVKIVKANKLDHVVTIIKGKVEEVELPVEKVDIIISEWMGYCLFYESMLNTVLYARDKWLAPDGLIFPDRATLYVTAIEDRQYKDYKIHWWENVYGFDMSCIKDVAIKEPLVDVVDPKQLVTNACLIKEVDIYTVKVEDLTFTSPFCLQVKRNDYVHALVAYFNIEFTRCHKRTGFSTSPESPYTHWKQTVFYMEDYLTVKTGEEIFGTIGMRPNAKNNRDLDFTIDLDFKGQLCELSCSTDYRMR
# PAD4 FP inh = PAD4 (human) enzyme inhibition | Q9UM07 | recombinant PAD4, RCA probe fluorescence polarization | inhibition, % at 6.36 µM | 0.41% of 330,000 active | AID 485272;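 active = percent inhibition above a cutoff equal to the mean of all tested compounds plus 3 SD, cut at about 15% in these data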;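 note: 0% = PAD4 with RCA probe and DMSO and 100% = probe without PAD4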
# ABHD4 inh = inhibits mouse alpha/beta hydrolase domain 4; purified mABHD4, FP-Rh probe fluorescence polarization; inhibition, % at 8.92 µM; 0.54% of 370,000 active; Q8VD66;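 active = inhibition exceeding the mean over every tested compound plus 3 SD, cut at about 30% in these data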;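 note: 0% = plate median of compound wells and 100% = S159A mutant with DMSO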
#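 Test system: mABHD4 protein; Read-out basis: % inhibition; Incubation: 45 min + 60 min at 25 °C; Repeats: single replicate; Technique: fluorescence polarization with parallel and perpendicular emission, 525/598 nm; Compound: 8.92 µM, single dose; Benchmarks: full inhibition S159A mutant plus DMSO, zero as sample-well median.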
# HTRA1 inh = inhibitors of human serine peptidase HTRA1; Q92743; recombinant HTRA1, FP-rhodamine activity-based probe, fluorescence polarization; inhibition, % at 5.96 µM; 0.5% of 340,000 active; AID 504803; in the data active = inhibition above about 36%;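 note: 0% = enzyme with DMSO and 100% = wells lacking enzyme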
# TCR-CD3 inh = blocks the human TCR-CD3 interaction. TAMRA-labeled TCR probe fluorescence, biochemical. inhibition, % at 9.4 µM. 0.37% of 360,000 active; in the data active = inhibition above about 19%;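 note: recombinant mutant TCR 2C K166C tagged with TAMRA read by polarization; 0% = receptor in buffer alone and 100% = receptor with positive control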
# * = called active by the depositor; x = no result given.
SMILES,SIAE inh,PRMT1 inh,PAD4 FP inh,ABHD4 inh,HTRA1 inh,TCR-CD3 inh
CC(=O)c1cnc(-c2ccccn2)s1,-1,22*,0,-15,2,-2
COc1ccc(-n2c(COc3ccccc3)nnc2SCC(=O)Nc2ccc(OCc3ccccc3)cc2)cc1,5,7,x,-3,x,x
COCCCN1C(=O)[C@H](CC(=O)NCCc2ccccc2OC)[C@]2(C(=O)OC)CCCCC=C12,-6,-2,x,-1,x,x
CC(C)(C)c1ccc(C(=O)NCc2nnc(SCC(=O)NC3CCCCC3)o2)cc1,0,21*,-5,-14,3,-5
CC(C)[C@H]1Cn2nnc(-c3ccccc3)c2Cn2c3ccccc3c(=O)n21,2,-2,x,1,x,x
O=C(NC1CCN(S(=O)(=O)c2ccccc2)CC1)c1ccccc1,0,-3,1,-1,3,6
CCN(CC)CCN1C(=O)C(=O)/C(=C(/O)c2c(C)[nH]c(C(=O)OC)c2C)C1c1ccccc1OC (stereo not given),-4,1,-6,1,-2,0
Cc1cccc(NC(=O)Nc2c(-c3ccc(C(F)(F)F)cc3)nc3ncccn23)c1,5,4,x,4,x,x
CCn1c2ccccc2c2cc(NC(=O)CSc3nnc(-c4cccc(Cl)c4)o3)ccc21,27*,2,-7,-4,-7,-4
C[C@@H]1O[C@@H](O[C@@H]2[C@@H](O)[C@H](OCCc3ccc(O)c(O)c3)O[C@H](CO)[C@H]2OC(=O)/C=C/c2ccc(O)c(O)c2)[C@H](O)[C@H](O)[C@H]1O,7,25*,4,10,4,11
O=C(NCc1ccco1)[C@@H]1CSC2c3ccccc3C(=O)N21 (stereo not given in full),-3,21*,-5,2,0,10
Cc1cc(C)nc(NC(=S)NC(=O)c2ccccc2F)n1,-1,-2,0,6,x,-18
CCCn1c(NC(=O)c2ccccc2)nc(Cc2ccccc2)c1Cc1ccccc1,-6,-3,x,5,x,x
Cc1nc(SC2CC(=O)N(c3cc(Cl)cc(Cl)c3)C2=O)nc2c1CCCC2 (stereo not given),-4,24*,-3,-31,-23,-8
CCS(=O)(=O)c1ccc(N=Nc2ccc(O)c3ncccc23)c(OC)c1,4,4,x,22,47*,-3
Cc1cnc(C)c(Nc2nc(C(N)Cc3ccc(Cl)cc3)cs2)n1 (stereo not given),-2,25*,x,8,x,-9
S=C1Cc2ccccc2N1,6,35*,x,34*,24,7
COc1ccccc1N(O)C1CC(=O)N(c2ccc(F)cc2)C1=O (stereo not given),5,31*,-20,25,8,1
CCC(=O)OC1(C)C(=O)C=C2C=C(c3ccsc3)OC=C2C1=O (stereo not given),x,x,-14,x,48*,x
COc1cc(C2Nc3c(F)cccc3C3C=CCC32)cc(Br)c1OC (stereo not given),4,19,-9,5,-4,1
Cc1ccc(NC(=O)/C=C\C(=O)NCC(=O)O)cc1,8,24*,2,0,1,-2
Cc1cccc(NC(=S)N(C)C)c1C,4,-4,-4,-2,7,-7
O=C1/C(=C/C=C/c2ccccc2)Oc2c1ccc(O)c2CN1CCN(CCO)CC1,-11,21*,-2,4,4,-13
CC[C@]12c3[nH]c4cc(-c5ccco5)ccc4c3CCN1C(=O)[C@@H](CC(=O)NC/C=C(\C)CCC=C(C)C)C[C@@H]2C(=O)N1CCN(C(=O)C2CC2)CC1,-7,23*,-8,1,-3,-11
CCC[C@H](/C=C/C(=O)OC(C)(C)C)Sc1ccc(OC)cc1,1,4,x,2,x,x
SMILES,SIAE inh,PRMT1 inh,PAD4 FP inh,ABHD4 inh,HTRA1 inh,TCR-CD3 inh
Cc1nnc(N2C(=O)C(O)=C(C(=O)c3ccco3)C2c2ccc(C(C)(C)C)cc2)s1 (stereo not given),1,13,-9,-5,-7,-1
CCOc1cc(/C=C2\N=C(SC)SC2=O)cc([N+](=O)[O-])c1OC(C)=O,x,x,2,x,20,x
O=C(NC1CCCCN(Cc2ccc(Cl)cc2)C1=O)c1cccc(F)c1 (stereo not given),-4,6,x,-2,x,x
O=C(Nc1ccc(Br)cc1)OCCN1CCCC12CCC(c1ccccc1)CC2 (stereo not given),-4,-3,x,7,x,x
N=C1/C(=C\c2coc3ccc(O)cc3c2=O)C(=O)N=C2SC=CN12,-9,31*,-12,24,9,0
COC(=O)[C@]12C[C@H](CC(=O)N3CCC(c4ccccc4)CC3)C(=O)N(Cc3cccc4ccccc34)C1=C[C@H](C(C)C)O[C@@H]2C1CC1,-3,0,x,-5,x,x
CCOc1ccc(N2C(=O)CC(SCC(=O)O)C2=O)cc1 (stereo not given),-3,3,2,2,1,4
C[C@H](O)[C@@H]1CN2CCc3c([nH]c4cccc(-c5ccccc5)c34)[C@@H]2C[C@@H]1N(C)C(=O)Nc1ccccc1,5,2,x,5,x,x
CCCC[C@H]1C2CC(OC(=O)Nc3ccc(Cl)cc3)C(C2)[C@H]2CCCCN21 (stereo not given in full),-2,-1,x,3,x,x
CCc1nc2sc3ccccc3c(=O)c2c(=O)n1Cc1ccco1,-5,21*,0,-13,8,7
O=C(C(=O)N1CCC(CNC(=O)C2COc3ccccc3O2)CC1)c1cccs1 (stereo not given),1,3,x,4,x,-4
COc1ccc(OCC(C)CN2CCC(C(O)(c3ccccc3)c3ccccc3)CC2)cc1 (stereo not given),-3,-5,x,-2,x,x
Cc1[nH]c2ccccc2c1/C=N/NC(=O)c1cccc(S(=O)(=O)Nc2cccc(C(F)(F)F)c2)c1,19*,-1,1,-21,31,5
C=CCN1C(=O)[C@H](CC(=O)NCCCCc2ccccc2)[C@@]2(C(=O)OCC)CCCC=C12,-1,0,x,-4,x,x
COc1cc(C(=O)N/N=C/c2sc(N3CCOCC3)nc2-c2ccccc2)cc(OC)c1OC,3,1,-4,-1,7,-4
CC1(c2ccccc2)NC(=O)N(CC(=O)Nc2ccc(N3CCOCC3)cc2N2CCOCC2)C1=O (stereo not given),5,1,3,-7,0,-4
FC(F)(F)c1ccccc1CN1CCCc2nc(-c3ccc(Br)cc3)ccc21,-7,2,x,3,x,3
CC1(OC(=O)c2cccs2)C(=O)C=C2C=C3CCCN3C=C2C1=O (stereo not given),x,x,15*,x,27,x
Cc1ccc(-c2nc3c(c(=O)c4ccccc4n3C)c(=O)n2Cc2ccco2)cc1,-41,22*,-4,-28,-8,-1
O=C(Cn1ncc2c1-c1ccccc1OC2)Nc1nc2ccccc2s1,-8,-3,-3,-12,-23,19*
CCn1c(CCNC(=O)c2cccs2)nnc1SCC(=O)c1ccc(OC)cc1,6,22*,-12,-2,-10,-6
CCC(=O)N(CC)C1=C(O)c2ccccc2C(=O)C1=O,-3,53*,3,15,4,-3

# Source: PubChem BioAssay (The Scripps Research Institute Molecular Screening Center)
